Source: publication PMC4931877 (The Journal of Pharmacology and Experimental Therapeutics, 2016)

Experiments:
[1] = SAD study safety and tolerability; format: in vivo, human
Method in brief: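 Single-dose subjects, placebo-controlled and double-blind, were assessed by vital signs, physical examination, 12-lead ECG and clinical laboratory tests. AEs were spontaneously reported or elicited, and their onset, duration, intensity, seriousness, relatedness and action taken were recorded. AEs were tabulated by MedDRA 12.1 system organ class and preferred term.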

[2] = test system: brain and CSF Aβ42 and Aβ40; details: rats; ref Toyn et al., 2016; cited from earlier work
brain Aβ42 = test system: brain Aβ42; parameters: species or system human; details: single 900-mg dose
[3] = test system: plasma Aβ40, Aβ42, and total Aβ; experiment: SAD study pharmacodynamic effects on plasma Aβ; format: in vivo, human
Method in brief: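 Single oral doses of 10–1200 mg were given as solution or capsule. Blood tubes were inverted and iced, then centrifuged within 30 min at room temperature for 15 min at about 1000g. Plasma was stored at −80°C. Aβ40 and Aβ42 were measured by Luminex duplex immunoassay and total Aβ by MSD, in duplicate.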

[4] = MAD study safety and tolerability; format: in vivo, human
Method in brief: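 Multiple-dose healthy young and elderly subjects were assessed by vital signs, physical examination, 12-lead ECG and clinical laboratory tests. AEs were spontaneously reported or elicited, and their onset, duration, intensity, seriousness, relatedness and action taken were recorded. AEs were coded by MedDRA 12.1 system organ class and preferred term. Columbia suicidality ratings were also collected.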

Which results are given for `CNc1nc(Nc2ccc(-n3cnc(C)n3)c(OC)c2)nc2c1CC[C@H]2c1ccc(F)cc1` [BMS-932481, (S)-7-(4-fluorophenyl)-N2-(3-methoxy-4-(3-methyl-1H-1,2,4-triazol-1-yl)phenyl)-N4-methyl-6,7-dihydro-5H-cyclopenta[d]pyrimidine-2,4-diamine]?
findings on ECG parameters [1]: no clinical relevant findings; AEs ([1]; 10 mg): 3 (50.0) n (%); Deaths ([1]; 10 mg): 0 n (%); Discontinuation due to AEs ([1]; 10 mg): 0 n (%); Drug-related AEs ([1]; 10 mg): 0 n (%); SAEs ([1]; 10 mg): 0 n (%); AEs ([1]; 30 mg): 2 (33.3) n (%); Deaths ([1]; 30 mg): 0 n (%); Discontinuation due to AEs ([1]; 30 mg): 0 n (%); Drug-related AEs ([1]; 30 mg): 0 n (%); SAEs ([1]; 30 mg): 0 n (%); AEs ([1]; 100 mg): 1 (16.7) n (%); Deaths ([1]; 100 mg): 0 n (%); Discontinuation due to AEs ([1]; 100 mg): 0 n (%); Drug-related AEs ([1]; 100 mg): 0 n (%); SAEs ([1]; 100 mg): 0 n (%); AEs ([1]; 300 mg P2 (cross-over phase 2)): 0 n (%); Deaths ([1]; 300 mg P2 (cross-over phase 2)): 0 n (%); Discontinuation due to AEs ([1]; 300 mg P2 (cross-over phase 2)): 0 n (%); Drug-related AEs ([1]; 300 mg P2 (cross-over phase 2)): 0 n (%); SAEs ([1]; 300 mg P2 (cross-over phase 2)): 0 n (%); AEs ([1]; 300 mg P3 (cross-over phase 3)): 1 (16.7) n (%); Deaths ([1]; 300 mg P3 (cross-over phase 3)): 0 n (%); Discontinuation due to AEs ([1]; 300 mg P3 (cross-over phase 3)): 0 n (%); Drug-related AEs ([1]; 300 mg P3 (cross-over phase 3)): 0 n (%); SAEs ([1]; 300 mg P3 (cross-over phase 3)): 0 n (%); AEs ([1]; 300 mg P (cross-over phase 1)): 0 n (%); Deaths ([1]; 300 mg P (cross-over phase 1)): 0 n (%); Discontinuation due to AEs ([1]; 300 mg P (cross-over phase 1)): 0 n (%); Drug-related AEs ([1]; 300 mg P (cross-over phase 1)): 0 n (%); SAEs ([1]; 300 mg P (cross-over phase 1)): 0 n (%); AEs ([1]; 600 mg): 0 n (%); Deaths ([1]; 600 mg): 0 n (%); Discontinuation due to AEs ([1]; 600 mg): 0 n (%); Drug-related AEs ([1]; 600 mg): 0 n (%); SAEs ([1]; 600 mg): 0 n (%); AEs ([1]; 900 mg): 3 (50.0) n (%); Deaths ([1]; 900 mg): 0 n (%); Discontinuation due to AEs ([1]; 900 mg): 0 n (%); Drug-related AEs ([1]; 900 mg): 1 (16.7) n (%); SAEs ([1]; 900 mg): 0 n (%); Deaths ([1]; 900 mg C (CSF panel)): 0 n (%); Discontinuation due to AEs ([1]; 900 mg C (CSF panel)): 0 n (%); Drug-related AEs ([1]; 900 mg C (CSF panel)): 1 (10.0) n (%); SAEs ([1]; 900 mg C (CSF panel)): 0 n (%); AEs ([1]; 900 mg El (elderly)): 0 n (%); Deaths ([1]; 900 mg El (elderly)): 0 n (%); Discontinuation due to AEs ([1]; 900 mg El (elderly)): 0 n (%); Drug-related AEs ([1]; 900 mg El (elderly)): 0 n (%); SAEs ([1]; 900 mg El (elderly)): 0 n (%); AEs ([1]; 1200 mg): 0 n (%); Deaths ([1]; 1200 mg): 0 n (%); Discontinuation due to AEs ([1]; 1200 mg): 0 n (%); Drug-related AEs ([1]; 1200 mg): 0 n (%); SAEs ([1]; 1200 mg): 0 n (%); tolerability after a single dose ([1]; 10 to 1200 mg, healthy subjects): generally well tolerated; AEs ([1]; all treated): 17 (27.9) n (%); Deaths ([1]; all treated): 0 n (%); Discontinuation due to AEs ([1]; all treated): 0 n (%); Drug-related AEs ([1]; all treated): 2 (3.3) n (%); SAEs ([1]; all treated): 0 n (%); participants with drug-related AEs ([1]; two participants): 3.3%; Aβ42 and Aβ40 lowering in both the brain and CSF [2]: dose-dependent; projected reduction of CSF Aβ42 from baseline (brain Aβ42): ≥ 50%; change in plasma total Aβ ([3]; single dose cohorts): No changes; effect on plasma Aβ42 and Aβ40 ([3]; single-dose): dose-dependently decreased; ECG- or vital sign–related AEs ([4]; MAD): no ECG- or vital sign–related AEs; subjects with increases in total bilirubin ([4]; MAD 50 mg, three of six): 50%; subjects with low leukocyte counts ([4]; MAD 50 mg, three of six): 50%; subjects with increases in total bilirubin ([4]; MAD 100 mg, three of six): 50%; subjects with increases in bilirubin ([4]; MAD 200 mg, five of six): 83%; subjects with low estimated creatinine clearance ([4]; MAD 200 mg, three of six): 50%; subjects with low leukocyte counts ([4]; MAD 200 mg, three of six): 50%; AEs ([4]; MAD, 50 mg): 5 (83.3) n (%); Deaths ([4]; MAD, 50 mg): 0 n (%); Discontinuation due to AEs ([4]; MAD, 50 mg): 0 n (%); Elevated ALT (marked laboratory abnormality) ([4]; MAD, 50 mg): 0 n (%); Elevated bilirubin (marked laboratory abnormality) ([4]; MAD, 50 mg): 3 (50.0) n (%); Elevates AST (marked laboratory abnormality) ([4]; MAD, 50 mg): 0 n (%); Low hematocrit (marked laboratory abnormality) ([4]; MAD, 50 mg): 1 (16.7) n (%); Low hemoglobin (marked laboratory abnormality) ([4]; MAD, 50 mg): 2 (33.3) n (%); Low leukocytes (marked laboratory abnormality) ([4]; MAD, 50 mg): 3 (50.0) n (%); Low lymphocytes (marked laboratory abnormality) ([4]; MAD, 50 mg): 1 (16.7) n (%); Low neutrophils (marked laboratory abnormality) ([4]; MAD, 50 mg): 0 n (%); SAEs ([4]; MAD, 50 mg): 0 n (%); Treatment-related AEs ([4]; MAD, 50 mg): 3 (50.0) n (%); AEs ([4]; MAD, 100 mg): 4 (66.7) n (%); Deaths ([4]; MAD, 100 mg): 0 n (%); Discontinuation due to AEs ([4]; MAD, 100 mg): 0 n (%); Elevated ALT (marked laboratory abnormality) ([4]; MAD, 100 mg): 0 n (%); Elevated bilirubin (marked laboratory abnormality) ([4]; MAD, 100 mg): 3 (50.0) n (%); Elevates AST (marked laboratory abnormality) ([4]; MAD, 100 mg): 0 n (%); Low hematocrit (marked laboratory abnormality) ([4]; MAD, 100 mg): 1 (16.7) n (%); Low hemoglobin (marked laboratory abnormality) ([4]; MAD, 100 mg): 1 (16.7) n (%); Low leukocytes (marked laboratory abnormality) ([4]; MAD, 100 mg): 1 (16.7) n (%); Low lymphocytes (marked laboratory abnormality) ([4]; MAD, 100 mg): 0 n (%); Low neutrophils (marked laboratory abnormality) ([4]; MAD, 100 mg): 1 (16.7) n (%); SAEs ([4]; MAD, 100 mg): 0 n (%); Treatment-related AEs ([4]; MAD, 100 mg): 1 (16.7) n (%); AEs ([4]; MAD, 200 mg): 6 (100.0) n (%); Deaths ([4]; MAD, 200 mg): 0 n (%); Discontinuation due to AEs ([4]; MAD, 200 mg): 2 (33.3) n (%); Elevated ALT (marked laboratory abnormality) ([4]; MAD, 200 mg): 4 (66.7) n (%); Elevated bilirubin (marked laboratory abnormality) ([4]; MAD, 200 mg): 5 (83.3) n (%); Elevates AST (marked laboratory abnormality) ([4]; MAD, 200 mg): 2 (33.3) n (%); Low hematocrit (marked laboratory abnormality) ([4]; MAD, 200 mg): 0 n (%); Low hemoglobin (marked laboratory abnormality) ([4]; MAD, 200 mg): 1 (16.7) n (%); Low leukocytes (marked laboratory abnormality) ([4]; MAD, 200 mg): 3 (50.0) n (%); Low lymphocytes (marked laboratory abnormality) ([4]; MAD, 200 mg): 0 n (%); Low neutrophils (marked laboratory abnormality) ([4]; MAD, 200 mg): 2 (33.3) n (%); SAEs ([4]; MAD, 200 mg): 2 (33.3) n (%); Treatment-related AEs ([4]; MAD, 200 mg): 4 (66.7) n (%); subjects with AEs ([4]; MAD, 15 subjects): 83.3%; AEs ([4]; MAD, all BMS-932481 doses): 15 (83.3) n (%); Deaths ([4]; MAD, all BMS-932481 doses): 0 n (%); Discontinuation due to AEs ([4]; MAD, all BMS-932481 doses): 2 (11.1) n (%); Elevated ALT (marked laboratory abnormality) ([4]; MAD, all BMS-932481 doses): 4 (22.2) n (%); Elevated bilirubin (marked laboratory abnormality) ([4]; MAD, all BMS-932481 doses): 11 (61.1) n (%); Elevates AST (marked laboratory abnormality) ([4]; MAD, all BMS-932481 doses): 2 (11.1) n (%); Low hematocrit (marked laboratory abnormality) ([4]; MAD, all BMS-932481 doses): 2 (11.1) n (%); Low hemoglobin (marked laboratory abnormality) ([4]; MAD, all BMS-932481 doses): 4 (22.2) n (%); Low leukocytes (marked laboratory abnormality) ([4]; MAD, all BMS-932481 doses): 7 (38.9) n (%); Low lymphocytes (marked laboratory abnormality) ([4]; MAD, all BMS-932481 doses): 1 (5.6) n (%); Low neutrophils (marked laboratory abnormality) ([4]; MAD, all BMS-932481 doses): 3 (16.7) n (%); SAEs ([4]; MAD, all BMS-932481 doses): 2 (11.1) n (%); Treatment-related AEs ([4]; MAD, all BMS-932481 doses): 8 (44.4) n (%); subjects with treatment-related AEs ([4]; MAD, eight subjects): 44.4%; CSF Aβ42 lowering at exposures at which increases in liver enzymes were observed ([4]; after multiple dosing): greater than 70%
